Measurements from different studies.
Target: Activin receptor type-1B (ACVR1B, Homo sapiens, UniProt P36896)
Residues used in one study (P36896 24-505): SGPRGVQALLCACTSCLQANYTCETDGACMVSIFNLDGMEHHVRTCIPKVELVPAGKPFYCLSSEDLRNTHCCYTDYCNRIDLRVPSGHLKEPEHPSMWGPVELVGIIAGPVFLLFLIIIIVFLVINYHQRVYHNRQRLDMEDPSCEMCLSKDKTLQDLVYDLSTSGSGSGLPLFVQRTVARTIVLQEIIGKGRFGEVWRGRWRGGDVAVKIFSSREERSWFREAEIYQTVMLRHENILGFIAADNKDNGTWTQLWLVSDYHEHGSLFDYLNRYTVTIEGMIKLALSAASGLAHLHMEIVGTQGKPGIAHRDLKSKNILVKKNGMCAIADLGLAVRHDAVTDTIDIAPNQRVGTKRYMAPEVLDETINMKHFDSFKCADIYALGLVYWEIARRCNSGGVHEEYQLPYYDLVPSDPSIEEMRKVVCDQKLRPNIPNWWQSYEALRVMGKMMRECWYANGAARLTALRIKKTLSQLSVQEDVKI

| Structure (SMILES) | observed | action | technique | concentration | endpoint | result |
| --- | --- | --- | --- | --- | --- | --- |
| C=CC(=O)N1CCC([C@@H]2CCNc3c(C(N)=O)c(-c4ccc(Oc5ccccc5)cc4)nn32)CC1 | enzyme activity | inhibitor |  | 1 µM | inhibition | 5% |
| COc1ccc2oc(-c3ccc4nc(N)oc4c3)c/c(=N\c3ccccc3NC(=O)CCN)c2c1 | binding |  |  | 1 µM | remaining binding | 108% |
| Cc1ccc(NC(=O)c2ccnc(C(F)(F)F)c2)cc1-c1cc(OCCO)nc(N2CCOCC2)c1 | binding |  | competition with immobilised ligand | 1 µM | remaining binding | 99% |
| CCCCC(=O)Nc1ccc(-c2ccc3ncn(CCC)c(=O)c3c2)cn1 | binding |  | competition with immobilised ligand | 0.5 µM | remaining binding | 87% |
| C1=C/COCc2cc(ccc2OCCN2CCCC2)Nc2nccc(n2)-c2cccc(c2)COC/1 | binding |  |  | 0.1 µM | remaining binding | 91% |
| CC#CC(=O)N1CCC[C@H]1c1nc(-c2ccc(C(=O)Nc3ccccn3)cc2)c2c(N)nccn12 | enzyme activity | inhibitor |  | 1 µM | inhibition | 1% |
| C#Cc1cnc(Nc2ccnc(CO)c2)nc1Nc1ccccc1S(C)(=O)=NC#N (stereo not drawn) | cell-free assay |  |  | 1 µM | remaining signal | 52% |
| N#Cc1ccc(NC(=O)Nc2ccccc2)cc1 | cell-free assay |  | competition with immobilised ligand | 25 µM | remaining binding | 100% |
| C[C@H]1CC[C@H](n2c3cnccc3c3cnc(Nc4ccc5c(n4)CCN(C(=O)CO)C5)nc32)CC1 | cell-free assay |  | competition with immobilised ligand | 1 µM | remaining binding | 96% |
